From ChEMBL document CHEMBL3632600, “Novel arylalkylamine compounds exhibits potent selective antiparasitic activity against Leishmania major” (Bioorg Med Chem Lett, 2015) come the findings set out here.

Some results are limits rather than exact numbers.

By IC50 is commonly meant the midpoint of a concentration-inhibition curve. The inhibition is the change of the read-out against control, counted positive when it falls.

The subject of one assay is LLC-MK2. The assay is described as follows: Cytotoxicity against monkey LLC-MK2 cells after 96 hrs by Alamar Blue assay. The note with it: Macaca mulatta, LLC-MK2, 96 h. The assay is classed as cell-based.
In assay [1] the test system is Leishmania major. Put plainly: Antileishmanial activity against promastigote stage of Leishmania major Friedlin clone V1 assessed as parasite survival after 72 hrs by luciferase reporter gene assay. The assay is classed as functional. The note with it: Friedlin clone V1, 72 h, read-out: LD50 (the source's name). The method in brief: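 Luciferase-expressing L. major Friedlin clone V1 promastigotes exposed to compound for 72 h; Amphotericin B served as positive control. Lethality is expressed as LD50.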
On the technique in general: Reporter assays use an easily measured gene product as a stand-in for the process of interest.

Assay [2] has as its system Leishmania major. The assay is described as follows: Antileishmanial activity against promastigote stage of Leishmania major assessed as induction of intracellular reactive oxygen species generation at 3 uM preincubated for 24 hrs followed by H2DCFDA probe addition measured after 20 mins by fluorescence microplate reader analysis relative to vehicle-treated control. It counts as functional. The method in brief:
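L. major promastigotes exposed 24 h (3 µM for the single-concentration read). H2DCFDA then added and incubated a further 20 min at 37 °C; fluorescence read on a microplate reader and expressed relative to 1% DMSO vehicle. Medium-only also served as negative control; hydrogen peroxide 100 µM as positive control.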

The subject of assay [3] is Leishmania major. The assay is described as follows: Antileishmanial activity against amastigote stage of Leishmania major in starch-activated mouse intraperitoneal macrophages assessed as inhibition of intracellular parasite proliferation at 5 uM after 48 hrs by annexin-V 488/DAPI staining-based microplate confocal microscopic analysis relative to control. It counts as functional. The method in brief:
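Macrophages infected 24 h after plating with L. major metacyclic promastigotes at 10 parasites per cell, then treated 48 h at 5 µM. Fixed, stained with annexin-V 488 and DAPI; infected cells (5 or more amastigotes per macrophage) and amastigotes counted by high-content confocal imaging. Negative control 1% DMSO; positive control amphotericin B 25 µM.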

Assay [4] in a line: Cytotoxicity against mouse intraperitoneal macrophages after 48 hrs by Alamar Blue assay. The note with it: Peritoneal macrophage cell. The assay is classed as cell-based. (In general: Alamar Blue is a resazurin reagent that responds to reducing activity.)
In a further assay the test system is U2OS. Put plainly: Cytotoxicity against human U2OS cells after 96 hrs by Alamar Blue assay. It counts as cell-based.
The test system of a further assay is RAW264.7. Put plainly: Cytotoxicity against mouse Raw264.7 cells after 96 hrs by Alamar Blue assay. It counts as cell-based. To be noted: RAW264.7, 96 h.

In the case of `CCOC(=O)c1ccc(NC2CCCCC2)c(N)c1`, the half-inhibitory concentration (IC50) with LLC-MK2 was > 240 µM. For the same compound, the LC50 in the assay on Leishmania major [1] came to 28.8 µM.
Regarding `CCOC(=O)c1ccc(NC2CCCCC2)c([N+](=O)[O-])c1`, the LC50 in the assay on Leishmania major [1] was > 10 µM.
Same read-out and setting: next, `CCOC(=O)c1ccc(NC2CCOCC2)c(N)c1`: > 10 µM; `Nc1cc(C(=O)OCCN2CCOCC2)ccc1NC1CCCCC1`: > 10 µM; `CCOC(=O)c1cc(N)c(NC2CCCCC2)cc1F`: > 10 µM.
For the compound `CCOC(=O)c1ccc(N[C@H]2CC[C@H](N)CC2)c(N)c1`, the LC50 in the assay on Leishmania major [1] is > 10 µM.
The same measure, in the same setting: next, `CCCCCCCCCCOC(=O)c1cc(N)c(NC2CCCCC2)cc1F`: > 10 µM; `CCOC(=O)c1cnc(NC2CCCCC2)c(N)c1`: > 10 µM.
Consider `CCOC(=O)c1ccc(NC2CCCCC2)c(NCc2ccccc2)c1`, for which the “fold change (FC)” value in the assay with Leishmania major [2] is given as 1.75. Further, in the assay with Leishmania major [3], the inhibition at 5 µM was found to be 80%. Moreover, the LC50 in the assay with Leishmania major [1] was determined as 3.34 µM. For the same compound, the half-maximal inhibitory concentration (IC50) (in assay [4]; in the assay with U2OS; in the assay on RAW264.7) was > 80 µM in each case.
Take `CCOC(=O)c1ccc(NC2CCCCC2)c(NCc2ccc(C#N)cc2)c1`: the LC50 with Leishmania major [1] is > 10 µM.
Take `CCOC(=O)c1ccc(NC2CCCCC2)c(NCc2ccc(C(=O)OC)cc2)c1`: the LC50 in the assay with Leishmania major [1] is > 10 µM.
As to `CCOC(=O)c1ccc(NC2CCCCC2)c(NCc2ccc([N+](=O)[O-])cc2)c1`, the LC50 in the assay with Leishmania major [1] is > 10 µM.
On to `CCOC(=O)c1ccc(NC2CCCCC2)c(NCc2ccccc2[N+](=O)[O-])c1`, for which the LC50 with Leishmania major [1] was > 10 µM.
On to `CCOC(=O)c1ccc(NC2CCCCC2)c(NCc2cccc(Cl)c2)c1`, for which, in the assay on Leishmania major [1], the LC50 was > 10 µM.
Same read-out and setting: next, `CCOC(=O)c1ccc(NC2CCCCC2)c(NCc2cccc(F)c2)c1`: > 10 µM; `CCOC(=O)c1ccc(NC2CCCCC2)c(NCc2cc(F)cc(Br)c2)c1`: > 10 µM.
Regarding `CCOC(=O)c1ccc(NC2CCCCC2)c(NCc2ccc(F)c(C#N)c2)c1`, the LC50 in the assay on Leishmania major [1] was > 10 µM.
Take `CCOC(=O)c1ccc(NC2CCCCC2)c(NCc2ccc(OC)cc2)c1`: the LC50 in the assay with Leishmania major [1] is > 10 µM.
Same read-out and setting: the figure for `CCOC(=O)c1ccc(NC2CCCCC2)c(NCc2cccc(OC)c2)c1` is 4.98 µM; for `CCOC(=O)c1ccc(NC2CCC(C(C)(C)C)CC2)c(NCc2ccccc2)c1` (stereo not drawn) it is > 10 µM.
Still for that read-out and setting: the figure for `CCOC(=O)c1ccc(NC2CCC(C(C)(C)C)CC2)c(NCc2ccncn2)c1` (stereo not drawn) is 4.92 µM; for `CCOC(=O)c1cc(NCc2ccncn2)c(NC2CCCCC2)cc1F` it is 9.49 µM.
As for `CCOC(=O)c1ccc(NC23CC4CC(CC(C4)C2)C3)c(NCc2ccccc2)c1`, in the assay with Leishmania major [1], the LC50 was > 10 µM.
In the case of `CCOC(=O)c1ccc(NC23CC4CC(CC(C4)C2)C3)c(NCc2ccncn2)c1`, in the assay with Leishmania major [1], the LC50 is > 10 µM.
Still for that read-out and setting: the figure for `CCOC(=O)c1ccc(NC2CCCCC2)c(NC(=O)OC)c1` is > 10 µM.
On the same count and under the same terms, next, `CCOC(=O)c1ccc(NC2CCCCC2)c(N(Cc2ccccc2)Cc2ccccc2)c1`: > 10 µM.
The same measure, in the same setting: the figure for `O=C(O)c1ccc(NC2CCCCC2)c(NCc2ccccc2)c1` is > 10 µM.
